Results on twelve compounds are retold here after ChEMBL document CHEMBL3098046, “Fragment-based discovery of 6-azaindazoles as inhibitors of bacterial DNA ligase” (ACS Med Chem Lett, 2013).

By IC50 is commonly meant the concentration needed to halve the response being measured. Usually pIC50 stands for the negative decadic logarithm of the IC50, by convention in mol/L. As usually defined, the solubility is the dissolved amount per volume that the medium holds. A high value points to a readily soluble substance. As usually defined, the pKd is −log10 of the Kd, conventionally taken in molar units.

In data set [1] the test system is Pseudomonas aeruginosa. The experiment in a line: Antibacterial activity against Pseudomonas aeruginosa PAO322 after 18 to 24 hrs by broth microdilution method. In kind it is functional. In general terms: Broth dilution looks for growth in wells or tubes with falling amounts of substance.
The test system of data set [2] is Klebsiella pneumoniae. The data set can be described thus: Antibacterial activity against TolC deficient Klebsiella pneumoniae 1161486a after 18 to 24 hrs by broth microdilution method. In kind it is functional.
The subject of data set [3] is Escherichia coli. The data set can be described thus: Antibacterial activity against TolC deficient Escherichia coli 7623 after 18 to 24 hrs by broth microdilution method. In kind it is functional.
The test system of data set [4] is Haemophilus influenzae. The experiment in a line: Antibacterial activity against AcrB deficient Haemophilus influenzae H128 after 18 to 24 hrs by broth microdilution method. Type of data set: functional.
In data set [5] the test system is Acinetobacter baumannii. The experiment in a line: Antibacterial activity against Acinetobacter baumannii BM4454 after 18 to 24 hrs by broth microdilution method. In kind it is functional.
Data set [6] concerns Pseudomonas aeruginosa. The experiment in a line: Antibacterial activity against Pseudomonas aeruginosa PAO(MV) after 18 to 24 hrs by broth microdilution method. In kind it is functional.
The subject of data set [7] is Klebsiella pneumoniae. The experiment in a line: Antibacterial activity against Klebsiella pneumoniae 1161486 after 18 to 24 hrs by broth microdilution method. Type of data set: functional.
Data set [8] deals with Escherichia coli. The experiment in a line: Antibacterial activity against Escherichia coli 7623 after 18 to 24 hrs by broth microdilution method. In kind it is functional.
For data set [9], the system named is Haemophilus influenzae. The data set can be described thus: Antibacterial activity against Haemophilus influenzae H128 after 18 to 24 hrs by broth microdilution method. Type of data set: functional.
Data set [10] has as its system Streptococcus pyogenes. The data set can be described thus: Antibacterial activity against Streptococcus pyogenes 1307006P after 18 to 24 hrs by broth microdilution method. In kind it is functional.
Data set [11] has as its system Streptococcus pneumoniae. The data set can be described thus: Antibacterial activity against Streptococcus pneumoniae 1629 after 18 to 24 hrs by broth microdilution method. Type of data set: functional.
Data set [12] concerns Staphylococcus aureus. The data set can be described thus: Antibacterial activity against Staphylococcus aureus Oxford after 18 to 24 hrs by broth microdilution method. In kind it is functional.
Data set [13] relates to L5178Y. The data set can be described thus: Cytotoxicity against TK +/- expressing mouse L5178Y cells. Type of data set: cell-based. Put shortly:
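Mouse lymphoma cell line (described as lung lymphoma) used for general cytotoxicity, tested up to a highest concentration of 100 μM.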

The target of data set [14] is T1, DNA ligase (Staphylococcus aureus, UniProt Q9AIU7). The data set can be described thus: Inhibition of C-terminal 6xHis-tagged full length recombinant Staphylococcus aureus DNA ligase (1 to 312) expressed in Escherichia coli BL21 (DE3) using oligonucleotide as substrate after 10 mins by TR-FRET assay.
The nature of data set [15]: Solubility of the compound. Type of data set: physicochemical.
Data set [16] concerns the target T1, DNA ligase. The experiment in a line: Binding affinity to C-terminal 6xHis-tagged Staphylococcus aureus DNA ligase (1 to 312) expressed in Escherichia coli BL21 (DE3) by ITC assay. A general note: ITC needs no label: the signal is the heat of the interaction.
Data set [17] is described as follows: Inhibition of Escherichia coli LigA.
Data set [18] relates to Escherichia coli. The data set can be described thus: Antibacterial activity against TolC deficient Escherichia coli TOP10 expressing LigA R518H mutant by broth microdilution method. In kind it is functional.
In data set [19] the test system is Escherichia coli. The experiment in a line: Antibacterial activity against TolC deficient Escherichia coli TOP10 expressing LigA R150S mutant by broth microdilution method. Type of data set: functional.
Data set [20] has as its system Escherichia coli. The data set can be described thus: Antibacterial activity against TolC deficient Escherichia coli TOP10 expressing LigA G180E mutant by broth microdilution method. In kind it is functional.
Data set [21] concerns Escherichia coli. The experiment in a line: Antibacterial activity against TolC deficient Escherichia coli TOP10 by broth microdilution method. In kind it is functional.
For data set [22], the system named is Staphylococcus aureus. The experiment in a line: Antibacterial activity against Staphylococcus aureus RN4220 expressing pYH4-YerG/LigA by broth microdilution method in presence of anhydrotetracycline. Type of data set: functional.
Data set [23] deals with Staphylococcus aureus. The data set can be described thus: Antibacterial activity against Staphylococcus aureus RN4220 expressing pYH4-YerG/LigA by broth microdilution method in absence of anhydrotetracycline. Type of data set: functional.
For data set [24], the system named is Staphylococcus aureus. The experiment in a line: Antibacterial activity against Staphylococcus aureus RN4220 expressing pYH4 by broth microdilution method in presence of anhydrotetracycline. In kind it is functional.
In data set [25] the test system is Staphylococcus aureus. The experiment in a line: Antibacterial activity against Staphylococcus aureus RN4220 expressing pYH4 by broth microdilution method in absence of anhydrotetracycline. Type of data set: functional.
Data set [26] has as its system Acinetobacter baumannii. The experiment in a line: Antibacterial activity against Acinetobacter baumannii BM4652 expressing efflux transporter mutant after 18 to 24 hrs by broth microdilution method.

pIC50, pKd: −log10 of the molar value. ≈ marks a conversion by molar mass, not a printed value.

T1 sequence (Q9AIU7 whole entry): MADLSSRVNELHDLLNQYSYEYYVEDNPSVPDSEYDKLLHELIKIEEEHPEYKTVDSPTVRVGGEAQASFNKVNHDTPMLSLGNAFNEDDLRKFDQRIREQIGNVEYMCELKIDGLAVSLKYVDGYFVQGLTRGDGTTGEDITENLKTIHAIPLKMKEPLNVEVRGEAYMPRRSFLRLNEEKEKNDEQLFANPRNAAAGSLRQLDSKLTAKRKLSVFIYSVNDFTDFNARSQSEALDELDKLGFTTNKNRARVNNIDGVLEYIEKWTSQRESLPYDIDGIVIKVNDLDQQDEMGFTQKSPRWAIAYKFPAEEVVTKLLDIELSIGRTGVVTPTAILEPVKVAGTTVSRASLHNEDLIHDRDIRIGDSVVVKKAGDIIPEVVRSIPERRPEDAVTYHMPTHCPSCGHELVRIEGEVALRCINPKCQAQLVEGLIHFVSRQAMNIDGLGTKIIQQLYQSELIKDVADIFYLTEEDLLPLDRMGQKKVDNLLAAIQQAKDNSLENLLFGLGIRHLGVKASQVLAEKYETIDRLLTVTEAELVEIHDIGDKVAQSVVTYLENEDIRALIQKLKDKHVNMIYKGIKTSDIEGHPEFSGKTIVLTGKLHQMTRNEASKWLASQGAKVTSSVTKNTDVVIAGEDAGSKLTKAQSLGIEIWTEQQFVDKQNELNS

Regarding `Nc1nc(OCC2CCC2)nc2c1ncn2[C@@H]1O[C@H](CF)[C@@H](O)[C@H]1O`, the MIC is 64 µg/mL (≈ 181 µM) in [1]; 8 µg/mL (≈ 22.6 µM) in [2]; 8 µg/mL (≈ 22.6 µM) in data set [3]; 2 µg/mL (≈ 5.66 µM) in data set [4]; over 128 µg/mL in [5]; over 128 µg/mL in data set [6]. For the same compound, the MIC in data set [7] was over 128 µg/mL; in [8], over 128 µg/mL; in [9] it was 16 µg/mL (≈ 45.3 µM); in data set [10], 8 µg/mL (≈ 22.6 µM); in data set [11], 2 µg/mL (≈ 5.66 µM); in [12], 8 µg/mL (≈ 22.6 µM).

Regarding `OCCNc1cc(-c2n[nH]c3cnccc23)nc(C(F)(F)F)c1`, in data set [13], the midpoint of inhibition, the IC50, lay at 16 µg/mL (≈ 49.5 µM). Besides, the MIC in data set [1] is over 128 µg/mL; in data set [2] it was over 128 µg/mL; in data set [3] it was 128 µg/mL (≈ 396 µM); in [4] it was 8 µg/mL (≈ 24.7 µM); in data set [5], over 128 µg/mL; in [6] it was over 128 µg/mL. Also, the MIC in data set [7] is over 128 µg/mL; in [8], over 128 µg/mL; in [9], 128 µg/mL (≈ 396 µM); in data set [10] it was 128 µg/mL (≈ 396 µM); in data set [11], 64 µg/mL (≈ 198 µM); in data set [12], 8 µg/mL (≈ 24.7 µM). In data set [14], the pIC50 is 6.64. Further, the concentration in solution in data set [15] (solubility) came to 113 µg/mL (≈ 350 µM).

On to `COc1cccc(-c2nnc[nH]2)n1`, for which, in data set [14], the negative-log IC50 (pIC50) was 3.89.

For `Cc1cccc(-c2nnc[nH]2)n1`, in [14], the pIC50 is 3.85.

Turning to `FC(F)(F)c1cccc(-c2n[nH]c3cnccc23)n1`, in data set [14], the negative-log IC50 (pIC50) was 6.66. In data set [15], the solubility is 12 µg/mL (≈ 45.4 µM).

Take `c1cc(-c2nnc[nH]2)nc(C2CCC2)c1`: in [14], the negative logarithm of the IC50 (pIC50) was 4.28.

For `c1ccc(-c2nnc[nH]2)nc1`, in data set [14], the negative logarithm of the IC50 (pIC50) is 3.52.

For `FC(F)(F)c1cccc(-c2nc[nH]n2)n1`, the pIC50 in [14] was 4.80.

Turning to `CC(F)(F)c1cccc(-c2nnc[nH]2)n1`, the pIC50 in [14] was 4.68.

As to `Clc1cncc(-c2nnc[nH]2)n1`, the pKd in [16] was 4.42.

Consider `OCCNc1cc(C(F)(F)F)nc(-c2n[nH]c3cnccc23)n1`, for which the negative-log IC50 (pIC50) is 7.01 in [17] and 7.82 in [14]. In addition, the MIC was determined as 64 µg/mL (≈ 197 µM) in data set [18]; 64 µg/mL (≈ 197 µM) in data set [19]; 64 µg/mL (≈ 197 µM) in [20]; 8 µg/mL (≈ 24.7 µM) in [21]; 128 µg/mL in data set [22]; 16 µg/mL (≈ 49.3 µM) in data set [23]. For the same compound, the MIC in data set [24] is 8 µg/mL; in data set [25] it was 8 µg/mL (≈ 24.7 µM); in data set [1], 32 µg/mL (≈ 98.7 µM); in data set [2], 32 µg/mL (≈ 98.7 µM); in [3], 16 µg/mL (≈ 49.3 µM); in data set [4], 1 µg/mL (≈ 3.08 µM). Also, the MIC in data set [5] is over 128 µg/mL; in data set [6], over 128 µg/mL; in data set [7], over 128 µg/mL; in data set [8], over 128 µg/mL; in data set [9], 16 µg/mL (≈ 49.3 µM); in data set [10], 8 µg/mL (≈ 24.7 µM). For the same compound, the MIC in [11] is 2 µg/mL (≈ 6.17 µM); in data set [12], 4 µg/mL (≈ 12.3 µM); in [26], 32 µg/mL (≈ 98.7 µM). Besides, the IC50 in data set [13] was over 36 µg/mL. Also, the pKd in data set [16] is 7.60.

`Clc1cccc(-c2nc[nH]n2)n1`: the pKd in data set [16] was 5.00. In [14], the pIC50 was 4.77.
